For test [1], the target named is Cyclin-dependent kinase 2/cyclin E1 (Homo sapiens, UniProt P24941). Nature of the test: Inhibition of recombinant CDK2/cyclin E (unknown origin) using histone H1 as substrate in presence of [gamma-33P]ATP. The class given is protein-complex assay.
The subject of test [2] is MCF7. Nature of the test: Cell cycle arrest in human MCF7 cells assessed as accumulation of cells in G2+M phase at 100 uM after 24 hrs by propidium iodide staining based flow cytometry relative to untreated control. The class given is functional. In short, it runs like this:
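Flow cytometry on MCF7 cells given 100 µM for 24 h. About one million cells fixed in 90% methanol and rehydrated. DNA stained with propidium iodide, read at 488/575 nm (ex/em). The value is the G2+M fraction of treated cells divided by the G2+M fraction of untreated control cells.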
Background: Flow cytometry measures light scatter and fluorescence of single cells or particles in a stream.

Test [3] concerns MCF7. Nature of the test: Cytotoxicity against human MCF7 cells assessed as inhibition of cell viability after 72 hrs by calcien AM dye based fluorescence analysis. The class given is functional. The following applies: MCF7, 72 h. An outline of the steps:
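MCF7 cells grown in DMEM with 10% FBS, 2 mM glutamine, penicillin and streptomycin at 37 °C and 5% CO2. About 10,000 cells per well, left 4 h, then a concentration range added in triplicate, DMSO ≤0.5% final. After 72 h, 1 µg/ml calcein AM (final) for 1 h; fluorescence read at 485/538 nm. Viability given as % of control; IC50 read graphically from dose-response curves; mean of ≥3 independent experiments.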

Test [4] deals with Cyclin-dependent kinase 1/cyclin B1 (Homo sapiens, UniProt P06493). In words: Inhibition of recombinant CDK1/cyclin B (unknown origin) using histone H1 as substrate in presence of [gamma-33P]ATP. The format is protein-complex assay.
Sequence of Cyclin-dependent kinase 1/cyclin B1 (P06493 whole entry): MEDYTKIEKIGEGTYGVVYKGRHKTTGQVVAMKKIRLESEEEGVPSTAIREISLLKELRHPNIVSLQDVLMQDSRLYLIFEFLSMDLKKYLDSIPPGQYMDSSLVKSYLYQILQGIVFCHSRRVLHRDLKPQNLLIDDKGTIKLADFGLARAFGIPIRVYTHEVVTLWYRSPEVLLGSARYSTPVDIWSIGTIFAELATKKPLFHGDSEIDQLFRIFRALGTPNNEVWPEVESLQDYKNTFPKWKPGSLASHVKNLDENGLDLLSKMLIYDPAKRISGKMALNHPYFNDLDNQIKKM
Sequence of Cyclin-dependent kinase 1/cyclin B1 (P14635 whole entry, further chain): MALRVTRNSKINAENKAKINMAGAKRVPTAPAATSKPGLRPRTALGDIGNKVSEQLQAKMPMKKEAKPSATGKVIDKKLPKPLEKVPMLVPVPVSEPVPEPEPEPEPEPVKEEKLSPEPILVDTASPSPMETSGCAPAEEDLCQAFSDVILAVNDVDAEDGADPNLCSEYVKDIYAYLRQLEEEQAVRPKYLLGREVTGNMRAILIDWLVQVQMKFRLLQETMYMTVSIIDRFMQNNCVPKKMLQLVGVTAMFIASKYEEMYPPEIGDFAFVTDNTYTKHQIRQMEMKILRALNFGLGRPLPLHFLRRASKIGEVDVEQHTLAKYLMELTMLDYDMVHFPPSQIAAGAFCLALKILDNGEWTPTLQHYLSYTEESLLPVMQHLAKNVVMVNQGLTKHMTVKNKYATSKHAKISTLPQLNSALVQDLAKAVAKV
In test [5] the target is Aurora kinase A/B (Homo sapiens) (UniProt Q96GD4+O14965). Nature of the test: Activity at Aurora kinase A/B in human MCF7 cells assessed as histone H3 phosphorylation at Ser10 at 100 uM after 24 hrs by flow cytometry relative to untreated control. The class given is cell-based. In short, it runs like this:
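Flow cytometry on MCF7 cells exposed 24 h to 100 µM. About one million cells fixed in 90% methanol, rehydrated, and labelled with primary antibody to pH3 Ser10, then an Alexa Fluor 488 secondary. Alexa read at 488/525 nm (ex/em). The value is the fraction of pH3-positive cells in treated cultures divided by that in untreated control.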

The target in test [6] is Cyclin-dependent kinase 1/cyclin B1 (Homo sapiens) (UniProt P06493+P14635). Nature of the test: Ratio of compound IC50 to roscovitine IC50 for recombinant CDK1/cyclin B (unknown origin). The class given is protein-complex assay.
Sequence of Cyclin-dependent kinase 1/cyclin B1 (Homo sapiens) (P06493 whole entry, looked up): as the sequence (P06493 whole entry) above
Sequence of Cyclin-dependent kinase 1/cyclin B1 (Homo sapiens) (P14635 whole entry, looked up): as the sequence (P14635 whole entry, further chain) above
The test system of test [7] is MCF7. In words: Ratio of compound IC50 to roscovitine IC50 for human MCF7 cells after 72 hrs by calcien AM dye based fluorescence analysis. The class given is functional.
The target in test [8] is Cyclin-dependent kinase 2/cyclin E1 (Homo sapiens) (UniProt P24864+P24941). In words: Ratio of compound IC50 to roscovitine IC50 for recombinant CDK2/cyclin E (unknown origin). The format is protein-complex assay.

Bounds are passed on as bounds.

The record followed here is ChEMBL document CHEMBL2331324, “Synthesis and biological evaluation of guanidino analogues of roscovitine” (Eur J Med Chem, 2013).

Sequence of Aurora kinase A/B (Homo sapiens) (O14965 whole entry, looked up): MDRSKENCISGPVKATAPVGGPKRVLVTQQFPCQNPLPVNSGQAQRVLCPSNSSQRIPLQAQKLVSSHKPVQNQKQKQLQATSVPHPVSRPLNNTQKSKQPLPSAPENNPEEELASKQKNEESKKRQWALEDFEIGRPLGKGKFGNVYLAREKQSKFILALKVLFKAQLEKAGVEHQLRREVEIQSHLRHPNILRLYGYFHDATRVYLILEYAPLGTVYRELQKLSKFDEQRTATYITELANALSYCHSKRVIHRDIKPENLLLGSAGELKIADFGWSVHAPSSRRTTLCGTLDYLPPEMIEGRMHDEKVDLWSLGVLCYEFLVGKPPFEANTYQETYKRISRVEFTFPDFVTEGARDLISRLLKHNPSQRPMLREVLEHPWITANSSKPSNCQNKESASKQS
Sequence of Aurora kinase A/B (Homo sapiens) (Q96GD4 whole entry, looked up): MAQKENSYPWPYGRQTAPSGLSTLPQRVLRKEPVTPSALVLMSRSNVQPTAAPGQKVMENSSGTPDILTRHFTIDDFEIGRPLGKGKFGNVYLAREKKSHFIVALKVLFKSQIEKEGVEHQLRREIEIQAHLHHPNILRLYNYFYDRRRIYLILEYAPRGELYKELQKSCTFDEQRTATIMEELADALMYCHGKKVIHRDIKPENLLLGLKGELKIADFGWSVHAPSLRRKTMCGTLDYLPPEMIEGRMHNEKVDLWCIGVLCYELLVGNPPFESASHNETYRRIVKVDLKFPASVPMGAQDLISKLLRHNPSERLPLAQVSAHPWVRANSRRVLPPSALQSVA

Broadly, the IC50 is the midpoint of a concentration-inhibition curve. With `CCn1cnc2c(N)nc(N)nc21`, the IC50 is 7.9 µM in test [1], over 100 µM in test [3] and 37.5 µM in test [4]. Also, in test [2], the Ratio came to 1.2.

In the case of `CC(C)[C@@H](N)COc1nc(NC(=N)N)c2ncn(C(C)C)c2n1`, the values for the IC50 in test [1], in test [3] and in test [4] were 8 µM, 79.4 µM and 15.6 µM, respectively. Further, the results for the Ratio in test [2] and in test [5] were 2.1 and 0.39, respectively.

As for `N=C(N)Nc1nc(N)nc2c1ncn2CC(F)(F)F`, the IC50 in test [1], in test [3] and in test [4] was over 100 µM throughout. In addition, the Ratio in test [2] was found to be 0.8.

For the molecule `Cn1cnc2c(NC(=N)N)nc(N)nc21`, the IC50 in test [1] is 6.8 µM; in test [3], over 100 µM; in test [4], 38.2 µM. Besides, the Ratio amounted to 1.5 in test [2] and 0.81 in test [5].

For the molecule `N=C(N)Nc1nc(N)nc2c1ncn2CCN`, the IC50 was over 100 µM in test [1], over 100 µM in test [3] and over 50 µM in test [4]. Further, the Ratio in test [2] worked out at 1.

Turning to `CC(C)Cn1cnc2c(NC(=N)N)nc(N)nc21`, the concentration for half-maximal inhibition (IC50) is 66.5 µM in test [1], 96.6 µM in test [3] and over 100 µM in test [4]. The values for the Ratio in test [2] and in test [5] were 3.5 and 7, respectively.

In the case of `CC(C)n1cnc2c(NC(=N)N)nc(N3CCC[C@H]3CO)nc21`, the IC50 in test [1] was 0.16 µM; in test [3], 6.2 µM; in test [4], 1.5 µM. For the same molecule, the Ratio is 1.7 in test [2] and 0.11 in test [5].

Consider `CC(C)[C@H](CO)Nc1nc(NC(=N)N)c2ncn(C(C)C)c2n1`, for which the figures for the IC50 in test [1], in test [3] and in test [4] were 0.14 µM, 10.5 µM and 2 µM, respectively. Moreover, the Ratio in test [2] was 2.3; in test [5], 0.13.

`CN(C)c1nc(N)nc2c1ncn2CCN=[N+]=[N-]`: the IC50 in test [1], in test [3] and in test [4] was over 100 µM each time. Moreover, the Ratio in test [2] was 1.

As to `CCn1cnc2c(NC(=N)N)nc(N)nc21`, the Ratio IC50 amounted to 5 in test [6], 2 in test [7] and 5 in test [8]. For the same molecule, the IC50 in test [1] worked out at 1.7 µM; in test [3], 54.3 µM; in test [4], 12.6 µM. For the same molecule, the Ratio in test [2] stood at 1.6; in test [5], 0.1.

As for `CC(C)n1cnc2c(NC(=N)N)nc(N3CCC[C@@H]3CO)nc21`, the IC50 came to 0.67 µM in test [1], 20.4 µM in test [3] and 6.2 µM in test [4]. Moreover, the figures for the Ratio in test [2] and in test [5] were 2 and 0.1, respectively.

On to `CC(C)n1cnc2c(NC(=N)N)nc(NC3CC3)nc21`, for which the half-maximal inhibitory concentration (IC50) in test [1] was 0.5 µM; in test [3] it was 5.4 µM; in test [4], 6.4 µM. In addition, the Ratio in test [2] stood at 2.4; in test [5], 0.17.

As to `CC(C)n1cnc2c(NC(=N)N)nc(OC[C@H]3CCCN3)nc21`, the IC50 in test [1] is 23.6 µM; in test [3] it was over 100 µM; in test [4], 81.5 µM. Also, the Ratio in test [2] is 1.3.

`Cn1cnc2c(NC(=N)N)ncnc21`: the IC50 in test [1], in test [3] and in test [4] was over 100 µM in each case. Moreover, the Ratio in test [2] is on record as 1.

For the molecule `CC(C)n1cnc2c(N)nc(N)nc21`, the values for the IC50 in test [1], in test [3] and in test [4] were 22.2 µM, over 100 µM and 64.9 µM, respectively. In test [2], the Ratio was 0.9.

As for `CC(C)n1cnc2c(NC(=N)N)nc(NCCO)nc21`, the IC50 turned out to be 0.82 µM in test [1], 12.4 µM in test [3] and 15.1 µM in test [4]. Moreover, the Ratio stood at 2.9 in test [2] and 0.15 in test [5].

As to `CC[C@H](N)COc1nc(NC(=N)N)c2ncn(C(C)C)c2n1`, the concentration for half-maximal inhibition (IC50) was 6.2 µM in test [1], 16.3 µM in test [3] and 8.1 µM in test [4]. Further, the Ratio was 1.5 in test [2] and 0.07 in test [5].

For `N=C(N)Nc1nc(N)nc2c1ncn2CCO`, the half-inhibitory concentration (IC50) in test [1], in test [3] and in test [4] was over 100 µM throughout. The Ratio in test [2] is reported as 0.9.

As to `[N-]=[N+]=NCCn1cnc2c(NC(=N)N)nc(N)nc21`, the IC50 was 74.9 µM in test [1], over 100 µM in test [3] and over 100 µM in test [4]. Further, in test [2], the Ratio is recorded as 1.4.

On to `CCCn1cnc2c(NC(=N)N)nc(N)nc21`, for which the IC50 came out at 10.7 µM in test [1], 36.5 µM in test [3] and 55.9 µM in test [4]. In addition, the Ratio in test [2] was determined as 4; in test [5], 6.71.

`CC(C)n1cnc2c(NC(=N)N)nc(NCCCCCCO)nc21`: the IC50 in test [1] is 1.6 µM; in test [3] it was 5.2 µM; in test [4], 4.2 µM. Besides, the values for the Ratio in test [2] and in test [5] were 2 and 0.33, respectively.

As to `CC(C)[C@H](N)COc1nc(NC(=N)N)c2ncn(C(C)C)c2n1`, the IC50 in test [1] was 1.8 µM; in test [3], 3.4 µM; in test [4], 1.1 µM. Further, the Ratio in test [2] amounted to 1.7; in test [5] it was 0.09.

Take `CC(C)n1cnc2c(NC(=N)N)nc(OC[C@@H]3CCCN3)nc21`: the IC50 in test [1] was 25.2 µM; in test [3] it was over 100 µM; in test [4], over 100 µM. Also, the Ratio in test [2] turned out to be 1.7; in test [5] it was 0.8.

Take `CC[C@@H](N)COc1nc(NC(=N)N)c2ncn(C(C)C)c2n1`: the figures for the IC50 in test [1], in test [3] and in test [4] were 13.3 µM, over 100 µM and 47.6 µM, respectively. The Ratio in test [2] worked out at 0.8; in test [5], 1.08.

On to `CC(C)n1cnc2c(NC(=N)N)nc(N)nc21`, for which the results for the Ratio IC50 in test [6], in test [7] and in test [8] were 5, 4 and 5, respectively. The IC50 stood at 1.3 µM in test [1], 97.2 µM in test [3] and 14.8 µM in test [4]. Moreover, the Ratio in test [2] amounted to 2; in test [5], 0.18.

Turning to `CC(C)[C@@H](CO)Nc1nc(NC(=N)N)c2ncn(C(C)C)c2n1`, the IC50 was determined as 0.071 µM in test [1], 2.1 µM in test [3] and 1.1 µM in test [4]. In addition, the Ratio in test [2] was 1.8; in test [5], 0.09.

Turning to `CC[C@H](CO)Nc1nc(NCc2ccccc2)c2ncn(C(C)C)c2n1` [SELICICLIB], the IC50 in test [3] worked out at 20.2 µM.

Regarding `CC(C)n1cnc2c(NC(=N)N)nc(NCCCO)nc21`, the IC50 was 0.18 µM in test [1], 8.8 µM in test [3] and 4.1 µM in test [4]. Further, the Ratio worked out at 2.5 in test [2] and 0.18 in test [5].
